This passage reports Activity, IC50 and inhibition results from ChEMBL document CHEMBL4680241, “Structure-activity relationships of triazole-benzodioxine inhibitors of cathepsin X” (Eur J Med Chem, 2020).

The IC50 is the concentration that gives 50% inhibition. The inhibition is the share of the control response that was lost under treatment. A lower inhibition goes with a response near the control.

Each structure is given as a SMILES string. Active and inactive are the calls of the source. The calls are words filed in the database; no cut-off is given here.

Experiment [1] has as its target T1, Cathepsin Z (Homo sapiens, UniProt Q9UBR2). Kind of experiment: Inhibition of human cathepsin X expressed in Pichia pastoris assessed as residual activity at 50 uM using Abz-FEK(Dnp)-OH as substrate incubated for 30 to 45 mins by fluorescence assay relative to control. To be noted: time 30-45 min. The method, boiled down: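 Substrate was Abz-FEK(Dnp)-OH at 3.25 µM final, compound at 50 µM final. Fluorescence (ex 320/em 420 nm) was followed continuously for 30-45 min at 37 °C. Activity was taken from rates relative to no-compound velocity. Two experiments in duplicate.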

Experiment [2] deals with T1, Cathepsin Z. Kind of experiment: Inhibition of human cathepsin X expressed in Pichia pastoris assessed as residual activity using Abz-FEK(Dnp)-OH as substrate incubated for 30 to 45 mins by fluorescence assay.
Experiment [3] concerns PC-3. Kind of experiment: Cytotoxicity against human PC-3 cells assessed as reduction in cell viability at 20 uM after 24 to 48 hrs by MTS assay. Format: functional, cell-based. Particulars: time 24-48 hrs. Put shortly:
(§1)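 PC-3 cells seeded at 6.5×10^4 cells/mL in Advanced DMEM/F-12 with 10% FBS and exposed to compound at 10 or 20 µM for 24 h or 48 h. Means ± SD of three independent assays, each in triplicate.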
Background: Formazan colour is commonly taken as a measure of viable cells.

Experiment [4] deals with PC-3. Briefly: Cytotoxicity against human PC-3 cells assessed as reduction in cell viability at 10 uM after 24 to 48 hrs by MTS assay. Format: functional, cell-based. To be noted: time 24-48 hrs. Put shortly: as §1
For experiment [5], the target named is Cathepsin B (Homo sapiens) (UniProt P07858). Kind of experiment: Inhibition of human cathepsin B expressed in Escherichia coli at 100 uM using Abz-GIVRAK(Dnp)-OH as substrate by fluorescence assay relative to control. The method, boiled down:
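Cathepsin B exopeptidase activity: recombinant enzyme from E. coli in 60 mM acetate buffer pH 5.0 with 5 mM cysteine, 1.5 mM EDTA and 0.1% PEG 8000, activated 5 min at 37 °C. Fluorogenic substrate Abz-GIVRAK(Dnp)-OH.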

For experiment [6], the target named is Procathepsin L (Homo sapiens) (UniProt P07711). Kind of experiment: Inhibition of human cathepsin L expressed in Escherichia coli at 100 uM using Z-FR-AMC as substrate by fluorescence assay relative to control.
Experiment [7] deals with T2, Cathepsin S (Homo sapiens, UniProt P25774). Kind of experiment: Inhibition of human cathepsin S expressed in Pichia pastoris at 100 uM using Z-VVR-AMC as substrate by fluorescence assay relative to control. The method, boiled down:
(§2)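 Cathepsin S expressed in P. pastoris, assayed in 100 mM phosphate buffer pH 6.5 containing 5 mM cysteine, 1.5 mM EDTA and 0.1% PEG 8000 after 5 min activation at 37 °C. Substrate was fluorogenic Z-VVR-AMC.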
Target sequence in this assay (P25774 115-331 limits assumed): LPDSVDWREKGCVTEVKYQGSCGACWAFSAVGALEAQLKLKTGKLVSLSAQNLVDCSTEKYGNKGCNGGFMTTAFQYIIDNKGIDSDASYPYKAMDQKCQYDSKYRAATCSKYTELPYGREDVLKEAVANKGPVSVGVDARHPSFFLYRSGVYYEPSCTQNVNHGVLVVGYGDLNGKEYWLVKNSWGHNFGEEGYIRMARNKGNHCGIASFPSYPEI

Experiment [8] concerns the target T2, Cathepsin S. Kind of experiment: Inhibition of human cathepsin S expressed in Pichia pastoris using Z-VVR-AMC as substrate by fluorescence assay. The method, boiled down:
as §2
Target sequence in this assay (P25774 whole entry): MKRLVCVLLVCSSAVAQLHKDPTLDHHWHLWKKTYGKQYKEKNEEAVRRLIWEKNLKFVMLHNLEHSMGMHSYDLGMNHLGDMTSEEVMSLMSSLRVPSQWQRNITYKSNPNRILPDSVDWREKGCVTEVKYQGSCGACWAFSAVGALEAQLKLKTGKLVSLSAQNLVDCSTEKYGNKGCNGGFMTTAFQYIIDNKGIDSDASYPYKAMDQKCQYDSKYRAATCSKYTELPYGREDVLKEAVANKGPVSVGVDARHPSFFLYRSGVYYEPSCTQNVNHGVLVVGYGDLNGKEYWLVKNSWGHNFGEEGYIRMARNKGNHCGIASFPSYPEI

Experiment [9] has as its system PC-3. Kind of experiment: Antimigratory activity against human PC-3 cells at 10 uM up to 72 hrs by xCELLigence based RTCA analysis relative to control. To be noted: dose 20 µM; time hrs <=72; in the assay text read “at 20 uM” for “at 10 uM”. Format: functional. The method, boiled down:
(§3)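 PC-3 cells grown in Advanced DMEM/F-12 (1:1) with 10% FBS, L-glutamine and penicillin/streptomycin. Fibronectin-coated (10 μg/mL) xCELLigence CIM plates held 2 × 10⁴ cells per well. Compound at 10 or 20 μM was added to complete medium (lower chamber) or serum-free medium (upper chamber), with 0.1% DMSO as control. Cell index was read every 15 min for 72 h. Migration was taken as the slope of the curve over a selected interval, normalized to DMSO-treated cells. Means ± SD, two independent assays in duplicate or triplicate.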

Experiment [10] concerns PC-3. Briefly: Antimigratory activity against human PC-3 cells at 20 uM up to 72 hrs by xCELLigence based RTCA analysis. Format: functional, cell-based. To be noted: time hrs <=72. The method, boiled down:
as §3

T1 sequence (Q9UBR2 whole entry): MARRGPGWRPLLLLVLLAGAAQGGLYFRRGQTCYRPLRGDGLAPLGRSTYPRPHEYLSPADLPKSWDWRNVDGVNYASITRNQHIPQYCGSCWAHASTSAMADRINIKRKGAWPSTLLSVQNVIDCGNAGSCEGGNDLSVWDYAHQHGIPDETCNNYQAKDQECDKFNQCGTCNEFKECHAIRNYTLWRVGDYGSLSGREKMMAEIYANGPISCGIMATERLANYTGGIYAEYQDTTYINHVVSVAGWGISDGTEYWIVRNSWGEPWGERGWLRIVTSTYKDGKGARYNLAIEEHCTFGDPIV
Procathepsin L (Homo sapiens), sequence (P07711 114-333 limits assumed): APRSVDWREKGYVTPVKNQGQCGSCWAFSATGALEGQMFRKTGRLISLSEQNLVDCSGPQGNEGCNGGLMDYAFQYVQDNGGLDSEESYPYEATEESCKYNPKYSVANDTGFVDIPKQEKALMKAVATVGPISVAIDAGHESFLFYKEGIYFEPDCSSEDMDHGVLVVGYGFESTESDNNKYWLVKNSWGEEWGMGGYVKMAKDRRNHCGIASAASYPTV

For the compound `Cc1ccc(C(=O)CSc2nncn2C(C)C)cc1`, the Activity at Cathepsin Z [1] stood at 75%.

As for `CC(C)n1cnnc1SCC(=O)c1ccc(Br)cc1`, at Cathepsin Z [1], the Activity came out at 77%. Still for that read-out and setting: in the case of `CC(C)n1cnnc1SCC(=O)c1c[nH]c2ccccc12` it was 27%; in that of `CC(C)n1cnnc1SCC(=O)C(C)(C)C`, 80%; in that of `CO/N=C(\CSc1nncn1C(C)C)c1ccc2c(c1)OCCO2`, 90%. As to `Cc1n[nH]c(SCC(=O)c2ccc3c(c2)OCCO3)n1`, the Activity on Cathepsin Z [1] was 28%. `CN(C)c1ccc(-n2cnnc2SCC(=O)c2ccc3c(c2)OCCO3)cc1`: the Activity on Cathepsin Z [1] is 55%. Same read-out and setting: in the case of `CC(C)n1cnnc1SCC(=O)c1ccc(N(C)C)cc1` it was 41%. Same read-out and setting: the value for `CC(C)n1cnnc1SCC(=O)c1ccc2c(c1)OCO2` was 24%; that for `O=C(CSc1ccccc1)c1ccc2c(c1)OCCO2` was 48%; that for `O=C(COc1nnc[nH]1)c1ccc2c(c1)OCCO2` was 71%. Still for that read-out and setting: in the case of `CC(C)n1cnnc1SCC(=O)c1ccc(OCC#N)cc1` it was 69%; in that of `CC(C)n1cnnc1SCC(=O)c1ccc(C#N)cc1`, 92%. On to `O=C(CSc1nccs1)c1ccc2c(c1)OCCO2`, for which the Activity at Cathepsin Z [1] is 22%.

On to `O=C(CSc1nncn1-c1cccnc1)c1ccc2c(c1)OCCO2`, for which the Activity on Cathepsin Z [1] came out at 22%.

As to `COc1ccccc1C(=O)CSc1nncn1C(C)C`, the Activity on Cathepsin Z [1] came to 49%.

`CC(C)Oc1ccc(C(=O)CSc2nncn2C(C)C)cc1`: the Activity at Cathepsin Z [1] was 63%. For the compound `CC(C)n1cnnc1SCC(=O)c1ccc2c(c1)OCCO2`, the Activity on Cathepsin Z [1] came to 15%. Besides, at Cathepsin Z [2], the 50% inhibitory concentration (IC50) worked out at 11.5 µM. Besides, in the experiment on PC-3 [3], the result was inactive. Take `CCn1cnnc1SCC(=O)c1ccc2c(c1)OCCO2`: the Activity on Cathepsin Z [1] turned out to be 24%.

With `O=C(CSc1ncc[nH]1)c1ccc2c(c1)OCCO2`, the Activity on Cathepsin Z [1] was found to be 17%. Further, on Cathepsin Z [2], the IC50 is 13.6 µM. In addition, the outcome in the experiment on PC-3 [3] was inactive. Consider `O=C(CSc1nc(-c2ccccc2)n[nH]1)c1ccc2c(c1)OCCO2`, for which, at Cathepsin Z [1], the Activity came out at 37%. The same measure, in the same setting: in the case of `CC(C)n1cnnc1SCC(=O)c1ccc(O)cc1` it was 73%; in that of `O=C(CSc1nnc[nH]1)c1ccc2c(c1)OCCO2`, 23%. For `N#Cc1ccc(-n2cnnc2SCC(=O)c2ccc3c(c2)OCCO3)cc1`, the Activity on Cathepsin Z [1] is 20%. Besides, the concentration for half-maximal inhibition (IC50) at Cathepsin Z [2] came out at 12.4 µM. The outcome in the experiment with PC-3 [4] was inactive. The result in the experiment on PC-3 [3] was Active. For `CCOC(=O)COc1ccc(C(=O)CSc2nncn2C(C)C)cc1`, the Activity on Cathepsin Z [1] came out at 60%.

In the case of `NC(=O)c1ccc(-n2cnnc2SCC(=O)c2ccc3c(c2)OCCO3)cc1`, the Activity on Cathepsin Z [1] amounted to 35%. On the same count and under the same terms, the value for `COc1ccc(C(=O)CSc2nncn2C(C)C)cc1` was 66%; that for `O=C(CSc1nc(-c2ccncc2)n[nH]1)c1ccc2c(c1)OCCO2` was 33%; that for `CC(C)n1cnnc1SCC(=O)c1cccc([N+](=O)[O-])c1` was 100%.

Turning to `N#CCn1ccnc1SCC(=O)c1ccc2c(c1)OCCO2`, the Activity on Cathepsin Z [1] was 12%; in the experiment on PC-3 [9] it was 21%. Also, the IC50 stood at 7.13 µM on Cathepsin Z [2] and 241 µM against Cathepsin S [8]. The inhibition (in experiment [5]; in experiment [6]; at Cathepsin S [7]) was 30% throughout. For the same compound, in the experiment on PC-3 [3], the result was inactive. Consider `CC(C)n1cnnc1SCC(=O)c1ccc(OCC(=O)O)cc1`, for which the Activity at Cathepsin Z [1] was 85%. Turning to `Cn1cnnc1SCC(=O)c1ccc2c(c1)OCCO2`, the Activity at Cathepsin Z [1] was 17%. Moreover, at Cathepsin Z [2], the half-maximal inhibitory concentration (IC50) was found to be 11.8 µM. Also, the outcome in the experiment with PC-3 [3] and in the experiment on PC-3 [10] was inactive. Regarding `O=C(CSc1cccs1)c1ccc2c(c1)OCCO2`, the Activity on Cathepsin Z [1] turned out to be 39%.

Regarding `COc1cccc(C(=O)CSc2nncn2C(C)C)c1`, at Cathepsin Z [1], the Activity stood at 73%.

Turning to `O=C(CSc1nc(C2CCCCC2)n[nH]1)c1ccc2c(c1)OCCO2`, the Activity on Cathepsin Z [1] amounted to 30%. Same read-out and setting: in the case of `CC(C)n1cnnc1SCC(O)c1ccc2c(c1)OCCO2` (configuration not stated) it was 98%; in that of `Cn1nnnc1SCC(=O)c1ccc2c(c1)OCCO2`, 36%.

For `Cn1ccnc1SCC(=O)c1ccc2c(c1)OCCO2`, at Cathepsin Z [1], the Activity was 15%. For the same compound, the IC50 at Cathepsin Z [2] came out at 9.54 µM. The result in the experiment with PC-3 [4] and in the experiment with PC-3 [3] was inactive. For the compound `O=C(CSc1nc(C2CCCCC2)nn1C(=O)C1CCCCC1)c1ccc2c(c1)OCCO2`, the Activity at Cathepsin Z [1] was 43%.

Consider `CC(C)n1cnnc1SCC(=O)c1ccccc1`, for which the Activity on Cathepsin Z [1] was 100%.

Regarding `Cc1[nH]c2ccccc2c1C(=O)CSc1nncn1C(C)C`, the Activity at Cathepsin Z [1] came out at 62%. The same measure, in the same setting: in the case of `CC(C)n1cnnc1SCC(N)c1ccc2c(c1)OCCO2` (configuration not stated) it was 90%.
